Measurements: ChEMBL document CHEMBL1782036, “Atovaquone derivatives as potent cytotoxic and apoptosis inducing agents” (Bioorg Med Chem Lett, 2009)
The source made the active and inactive calls. No cut-off for these calls is given here.

What was measured:
DU-145 [1] = assay: Induction of apoptosis in human DU145 cells at 10 uM assessed as live cell level after 72 hrs by AnnexinV conjugated 7- AAD staining by flow cytometry; assay type: functional
Procedure, shortened: (§1)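 Du145 cells were treated for 72 h and stained with Annexin V conjugate plus 7-AAD. Flow cytometry read PS externalization and membrane integrity, scoring cells as live (double negative), early apoptotic, or late apoptotic/necrotic (double positive). Untreated cells served as the control.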

HT-1080 = assay: Antiproliferative activity against human HT1080 cells after 72 hrs by MTT assay; assay type: functional, cell-based; details: HT-1080, 72 h
DU-145 [2] = assay: Induction of apoptosis in human DU145 cells assessed as caspase-9 activation at 1 to 10 uM after 24 hrs by Western blot analysis; assay type: functional, cell-based
Procedure, shortened: (§2)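 Du145 lysates from dose-ranging treatment were analysed by Western blot for activation of caspase 9 and caspase 3.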

U-251 = assay: Antiproliferative activity against human U251 cells after 72 hrs by MTT assay; assay type: functional, cell-based; details: U-251, 72 h
[3] = Antiproliferative activity against human L78 cells after 72 hrs by MTT assay; assay type: functional, cell-based; details: L78, 72 h
DU-145 [4] = assay: Induction of apoptosis in human DU145 cells assessed as caspase-3 activation at 1 to 10 uM after 24 hrs by Western blot analysis; assay type: functional, cell-based; procedure, shortened: as §2
DU-145 [5] = assay: Induction of apoptosis in human DU145 cells at 10 uM assessed as early apoptosis level after 72 hrs by AnnexinV conjugated 7- AAD staining by flow cytometry; assay type: functional; procedure, shortened: as §1
OS-RC-2 = assay: Antiproliferative activity against human OS-RC2 cells after 72 hrs by MTT assay; assay type: functional, cell-based; details: OS-RC-2, 72 h
A549 = assay: Antiproliferative activity against human A549 cells after 72 hrs by MTT assay; assay type: functional, cell-based; details: A549, 72 h
MCF7 = assay: Antiproliferative activity against human MCF7 cells after 72 hrs by MTT assay; assay type: functional, cell-based; details: MCF7, 72 h
DU-145 [6] = assay: Induction of apoptosis in human DU145 cells at 10 uM assessed as dead cell level after 72 hrs by AnnexinV conjugated 7- AAD staining by flow cytometry; assay type: functional
Procedure, shortened: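 Du145 human prostate carcinoma cells exposed to compound for 72 h, then stained with Annexin V and 7-AAD and analysed by flow cytometry. Annexin V detects phosphatidylserine externalised to the outer membrane leaflet, and 7-AAD enters only membrane-compromised cells. Dead cells were those positive for both stains. Untreated cells served as control.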

DU-145 [7] = assay: Induction of chromatin condensation in human DU145 cells at 20 uM by Hoechst 33342 staining by fluorescent microscopy; assay type: functional, cell-based
Procedure, shortened: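 Du145 cells were exposed for 24 h, with 0.2% DMSO as the vehicle control. Nuclei were stained with Hoechst 33342 and viewed by fluorescence microscopy at 100× for chromatin condensation and nuclear shrinkage.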

DU-145 [8] = assay: Growth inhibition of human DU145 cells after 72 hrs by MTT assay; assay type: functional, cell-based; details: DU-145, 72 h
Procedure, shortened: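 Du145 human prostate carcinoma cells were screened by MTT cell-growth inhibition assay. IC50 values are means of three experiments.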

SGC-7901 = assay: Antiproliferative activity against human SGC7901 cells after 72 hrs by MTT assay; assay type: functional, cell-based; details: SGC-7901, 72 h
HepG2 = assay: Antiproliferative activity against human HepG2 cells after 72 hrs by MTT assay; assay type: functional, cell-based; details: HepG2, 72 h
KB = assay: Antiproliferative activity against human KB cells after 72 hrs by MTT assay; assay type: functional, cell-based
MOLT-4 = assay: Antiproliferative activity against human MOLT4 cells after 72 hrs by MTT assay; assay type: functional, cell-based; details: MOLT-4, 72 h
HT-29 = assay: Antiproliferative activity against human HT-29 cells after 72 hrs by MTT assay; assay type: functional, cell-based; details: HT-29, 72 h
IMR-90 = assay: Antiproliferative activity against human IMR90 cells after 72 hrs by MTT assay; assay type: cell-based; details: IMR-90, 72 h
DU-145 [9] = assay: Induction of apoptosis in human DU145 cells at 10 uM after 72 hrs by AnnexinV conjugated 7- AAD staining by flow cytometry; assay type: functional, cell-based; procedure, shortened: as §1
HeLa = assay: Antiproliferative activity against human HeLa cells after 72 hrs by MTT assay; assay type: functional, cell-based
DU-145 [10] = assay: Induction of apoptosis in human DU145 cells at 5 uM after 72 hrs by AnnexinV conjugated 7- AAD staining by flow cytometry; assay type: functional, cell-based; procedure, shortened: as §1

## O=C1C=C(N2CCN(c3ccccc3)CC2)C(=O)c2c(O)cccc21
DU-145 [1]
  Activity: 2.8%
HT-1080
  IC50: 8.2 µM
DU-145 [2]
  Activity: Dose-dependent effect
U-251
  IC50: 6.1 µM
[3]
  IC50: 3.6 µM
DU-145 [4]
  Activity: Dose-dependent effect
DU-145 [5]
  Activity: 37.6%
OS-RC-2
  IC50: 1.5 µM
A549
  IC50: 4.2 µM
MCF7
  IC50: 5.2 µM
DU-145 [6]
  Activity: 58%
DU-145 [7]
  Activity: Active
DU-145 [8]
  IC50: 2.8 µM
SGC-7901
  IC50: 3.7 µM
HepG2
  IC50: 5.4 µM
KB
  IC50: 7 µM
MOLT-4
  IC50: > 50 µM
HT-29
  IC50: 2.9 µM
IMR-90
  IC50: > 50 µM
DU-145 [9]
  Activity: Active
HeLa
  IC50: 6.9 µM
DU-145 [10]
  Activity: Active
